Bioassay records deposited in PubChem by several laboratories.
Rows were chosen to be rich in hits. Some 1.4% of all compounds tested hit in one or more screens of this group.
Tb MetRS inh: T. brucei MetRS inhibitors, primary screen, biochemical, luminescence; inhibition, % at 11.9 µM; 360,000 tested, 0.4% active; purified T. brucei MetRS, ATP depletion, Kinase-Glo luminescence;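 active = inhibition above a per-plate cutoff of the control wells' mean inhibition plus 3 SD, cut at about 5.5% in these data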
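Dosing: 11.9 µM single point; system: parasite MetRS enzyme; technique: luminescence of leftover ATP; times: 15 min enzyme-compound preincubation, 2 h reaction, 10 min detection, 25 °C; replicates: each compound tested once; read-out basis: percent inhibition relative to median high and low control wells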
PvdQ acylase: P. aeruginosa PvdQ acylase inhibitors, primary screen, biochemical, fluorescence, plate reader and imaging, single point; PvdQ acylase [Pseudomonas aeruginosa LESB58]; purified PvdQ acylase; inhibition, % at 10 µM; 340,000 tested, 0.063% active; in the data active = inhibition above about 30%, passing the limit was not always enough
Dyrk1A ADPGlo: rat Dyrk1A kinase inhibitors, primary screen, biochemical, single point, plate reader; Dual specificity tyrosine-phosphorylation-regulated kinase 1A (Rattus norvegicus), Q63470; ADP-Glo luminescence, NFATc1 peptide; inhibition, % at 12.5 µM; 310,000 tested, 0.43% active; AID 504441, 2011; in the data active = inhibition above about 50%
CDK5 inh: inhibitors of human CDK5/p35 kinase, primary screen, biochemical, single concentration; Recombinant CDK5/p35, ADP-Glo luminescence, 60 min; inhibition, % at 10 µM; 330,000 tested, 0.01% active; AID 488839, 2010;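 active = highest replicate inhibition of at least 50% and at least 75% of replicates reaching 50%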
Target sequence (Q00535 whole entry, looked up): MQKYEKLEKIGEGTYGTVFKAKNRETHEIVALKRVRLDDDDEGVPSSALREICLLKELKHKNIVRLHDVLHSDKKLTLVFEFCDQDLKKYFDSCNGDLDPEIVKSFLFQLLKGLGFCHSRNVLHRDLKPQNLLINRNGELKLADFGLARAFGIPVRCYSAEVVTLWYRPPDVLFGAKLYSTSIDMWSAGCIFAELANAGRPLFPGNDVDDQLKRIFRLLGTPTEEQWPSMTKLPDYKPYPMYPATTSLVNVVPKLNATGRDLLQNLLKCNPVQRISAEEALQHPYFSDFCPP
Target sequence (Q15078 whole entry, looked up): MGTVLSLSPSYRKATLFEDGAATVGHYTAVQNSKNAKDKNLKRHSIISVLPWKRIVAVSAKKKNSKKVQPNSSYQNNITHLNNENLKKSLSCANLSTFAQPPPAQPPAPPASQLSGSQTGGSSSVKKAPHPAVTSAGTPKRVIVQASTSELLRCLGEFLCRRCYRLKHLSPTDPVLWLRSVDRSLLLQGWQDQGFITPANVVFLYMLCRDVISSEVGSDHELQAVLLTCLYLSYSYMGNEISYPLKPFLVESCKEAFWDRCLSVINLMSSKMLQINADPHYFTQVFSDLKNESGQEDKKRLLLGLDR
CAL PDZ FP-1: CAL PDZ peptide-binding inhibitors, primary screen, biochemical, fluorescence polarization, Cer-tagged CAL PDZ, HTS | AID 504414, 2011 | purified CAL PDZ, TMR-peptide fluorescence polarization, 1 h | Golgi-associated PDZ and coiled-coil motif-containing protein (Homo sapiens), Q9HD26 | inhibition, % at 20 µM | 330,000 tested, 0.02% active;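 active = highest replicate inhibition of at least 40%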
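material = purified tagged CAL PDZ domain construct (CerCALP) | buffer or medium = sodium phosphate/NaCl buffer pH 7.4 with TCEP, IgG, Thesit | reagent = TMR-labelled reporter peptide T*-PRC34 bound in PDZ groove | incubation = 1 h room-temperature incubation prior to read | measured by = fluorescence polarization (mP) | evaluation = percent inhibition from loss of millipolarization | control set = unlabelled peptide and DMSO controls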
CAL PDZ FP-2: untagged CAL PDZ binding inhibitors, primary screen, biochemical, fluorescence polarization, HTS. purified CAL PDZ, TMR-peptide fluorescence polarization, 1 h. inhibition, % at 24.9 µM. 300,000 tested, 0.92% active;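 active = mean inhibition of at least 30% with at least half of replicates also reaching 30%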
Dyrk1A artifact: ADP-Glo luciferase interference without Dyrk1A, dose response, artefact control for Dyrk1A inhibitor project, biochemical, luminescence, cherry-pick, set 02; shares compounds with Dyrk1A ADPGlo; ADP-Glo luciferase artifact assay, no Dyrk1A; AC50, µM (doses to about 12 µM); 1,300 tested, under 10 active;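 active = fitted half-maximal dose AC50 no more than ten times the top valid tested dose, with luminescence dropping as dose rises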
A number is an active result.

For CSCCC(c1nnnn1-c1c(C)cccc1C)N1CCC2(CC1)C(=O)NCN2c1ccccc1 (centres undefined) the results were Tb MetRS inh inactive.
For O=[N+]([O-])c1ccc2c(c1)C(c1ccccc1)=NCCN2 the results were Tb MetRS inh inactive, PvdQ acylase inactive, Dyrk1A ADPGlo inactive, CDK5 inh inactive, CAL PDZ FP-1 inactive and CAL PDZ FP-2 33.
`N#Cc1c(Br)n(C2OC(CO)C(O)C2O)c2ncnc(N)c12` (centres undefined) gave Tb MetRS inh inactive, PvdQ acylase inactive, Dyrk1A ADPGlo 75, CDK5 inh inactive, CAL PDZ FP-1 inactive, CAL PDZ FP-2 inactive and Dyrk1A artifact inactive.
CC/C(CC(c1ccccc1)c1c(O)c2ccccc2oc1=O)=N\NC(N)=S (centres undefined) was read as Tb MetRS inh inactive, PvdQ acylase inactive, Dyrk1A ADPGlo inactive, CDK5 inh inactive, CAL PDZ FP-1 inactive and CAL PDZ FP-2 65.
For CC(Cc1ccccc1)NC(=O)Cc1ccc([N+](=O)[O-])cc1 (centres undefined) the results were Tb MetRS inh inactive, PvdQ acylase inactive, Dyrk1A ADPGlo inactive, CDK5 inh inactive, CAL PDZ FP-1 inactive and CAL PDZ FP-2 30.
`COC12c3ccccc3-c3ccccc3C1C(C(=O)O)C2C(=O)O` (centres undefined) gave Tb MetRS inh inactive.
C=CC1CN2CCC1CC2C(OC(C)=O)c1ccnc2ccc(OC)cc12 (centres undefined) was read as Tb MetRS inh inactive, PvdQ acylase inactive, CDK5 inh inactive, CAL PDZ FP-1 inactive and CAL PDZ FP-2 58.
`CCC1CN1P(=S)(N1CC1CC)N1CC1CC` (centres undefined) gave Tb MetRS inh inactive, PvdQ acylase inactive, Dyrk1A ADPGlo inactive, CDK5 inh inactive, CAL PDZ FP-1 inactive and CAL PDZ FP-2 inactive.
Screening CC[C@H]1CN2CCC1C[C@@H]2[C@H](O)c1ccnc2ccc(OC)cc12 (some centres undefined) returned Tb MetRS inh inactive, PvdQ acylase inactive, Dyrk1A ADPGlo inactive, CDK5 inh inactive, CAL PDZ FP-1 inactive and CAL PDZ FP-2 inactive.
`CN(C)c1ccc(C=C2C(=O)NC(=S)NC2=O)cc1` gave Tb MetRS inh inactive, PvdQ acylase inactive, CDK5 inh inactive, CAL PDZ FP-1 inactive and CAL PDZ FP-2 185.
`CCC1CN1P(=O)(c1ccccc1)N1CC1CC` (centres undefined) gave Tb MetRS inh inactive, PvdQ acylase inactive, Dyrk1A ADPGlo inactive, CDK5 inh inactive, CAL PDZ FP-1 inactive and CAL PDZ FP-2 113.
`CN(C)c1ccc(C=C2C(=O)NC(=O)NC2=O)cc1` gave Tb MetRS inh inactive, PvdQ acylase inactive, Dyrk1A ADPGlo inactive, CDK5 inh inactive, CAL PDZ FP-1 inactive and CAL PDZ FP-2 inactive.
`O=C(O)CC1OCC=C2CN3CCC45c6ccccc6NC4C1C2CC35` (centres undefined) gave Tb MetRS inh inactive, PvdQ acylase inactive, Dyrk1A ADPGlo inactive, CDK5 inh inactive, CAL PDZ FP-1 inactive and CAL PDZ FP-2 inactive.
`O=[N+]([O-])c1ccc(Nc2ccccc2)cc1` gave Tb MetRS inh inactive, PvdQ acylase inactive, Dyrk1A ADPGlo inactive, CDK5 inh inactive, CAL PDZ FP-1 inactive and CAL PDZ FP-2 inactive.
Screening Cc1ccc2c(C)c3ccc4ccccc4c3c[n+]2c1 returned Tb MetRS inh inactive, PvdQ acylase inactive, Dyrk1A ADPGlo inactive, CDK5 inh inactive, CAL PDZ FP-1 inactive and CAL PDZ FP-2 38.
Screening NC(=O)c1c(Br)n(C2OC(CO)C(O)C2O)c2ncnc(N)c12 (centres undefined) returned Tb MetRS inh inactive, PvdQ acylase inactive, Dyrk1A ADPGlo 65, CDK5 inh inactive, CAL PDZ FP-1 inactive, CAL PDZ FP-2 inactive and Dyrk1A artifact inactive.
`COc1ccc(C(CC(C)=O)c2c(O)c3ccccc3oc2=O)cc1OC` (centres undefined) gave Tb MetRS inh inactive.
For CCC(c1nnnn1-c1ccc(OC)cc1)N1CCC2(CC1)C(=O)NCN2c1ccccc1 (centres undefined) the results were Tb MetRS inh inactive.
For COc1cc2c(cc1O)CC1c3c(cc(O)c(OC)c3-2)CCN1C (centres undefined) the results were Tb MetRS inh inactive, PvdQ acylase inactive, Dyrk1A ADPGlo 70, CDK5 inh inactive, CAL PDZ FP-1 inactive, CAL PDZ FP-2 inactive and Dyrk1A artifact inactive.
O=C(O)CC1OCC=C2CN3CCC45C6=CC(=O)C(=O)C([N+](=O)[O-])=C6NC4C1C2CC35 (centres undefined) was read as Tb MetRS inh inactive, PvdQ acylase inactive, Dyrk1A ADPGlo 56, CDK5 inh inactive, CAL PDZ FP-1 inactive, CAL PDZ FP-2 inactive and Dyrk1A artifact inactive.
For COc1ccc(C(CNC(=O)Cc2ccc(Cl)c(Cl)c2)N2CCCCC2)cc1 (centres undefined) the results were Tb MetRS inh inactive, PvdQ acylase inactive, Dyrk1A ADPGlo inactive, CDK5 inh inactive, CAL PDZ FP-1 inactive and CAL PDZ FP-2 61.
Screening N#Cc1cn(C2OC(CO)C(O)C2O)c2ncnc(N)c12 (centres undefined) returned Tb MetRS inh inactive, PvdQ acylase inactive, Dyrk1A ADPGlo inactive, CDK5 inh inactive, CAL PDZ FP-1 inactive and CAL PDZ FP-2 inactive.
For NC(Cc1ccc(F)cc1)c1csc(Nc2ncccn2)n1 (centres undefined) the results were Tb MetRS inh inactive.
Screening c1ccc(C(c2ccccc2)c2ccncc2)cc1 returned Tb MetRS inh inactive, PvdQ acylase inactive, CDK5 inh inactive and CAL PDZ FP-1 inactive.
